The test system of one data set is A549. Nature of the data set: MTT cytotoxicity assay. Particulars: 48 h; for IC50: read-out: IC50 A549, MTT. The class given is cell-based, human. In a few lines:
(§1)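 Cancer lines and normal LO2 cells were incubated with test compound for 48 h before viability was assessed. IC50 values reported as means ± SD.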
A general note: Tetrazolium dyes change colour on reduction, which living cells bring about.

The subject of data set [1] is A549 cells. As to the kind of experiment: Annexin V/PI double staining, flow cytometry. The class given is cell-based, human. Particulars: 24 h; for apoptotic cells: A549, 10 μM, control 1.4 ± 0.02%; for effect of NAC pre-treatment on apoptosis-inducing capability: A549, NAC 10 mM. In a few lines: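 A549 cells treated with test compound for 24 h, then double-labelled with annexin V and PI and analysed by flow cytometry. Early apoptotic cells scored as annexin V-positive/PI-negative, and late apoptotic/necrotic cells as annexin V-positive/PI-positive. Both fractions were counted as apoptotic.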

Data set [2] has as its system A549 cells. As to the kind of experiment: Intracellular ROS detection, H2DCFDA flow cytometry. The class given is cell-based, human. Particulars: A549, 10 μM, 6 h. A general note: In flow cytometry, cells or beads pass a laser one at a time.
Data set [3] concerns A549 cells. Nature of the data set: MMP analysis, JC-1 flow cytometry. The class given is cell-based, human. Particulars: A549, 10 μM, 6 h, control 6.6 ± 0.7%.
In data set [4] the test system is cisplatin-resistant A549 (A549R). As to the kind of experiment: MTT cytotoxicity assay. Particulars: for cross-resistance with cisplatin: cisplatin-resistant A549R cells; for IC50: read-out: IC50 A549R, 48 h, MTT. The class given is cell-based, human. In a few lines:
as §1

Data set [5] has as its system A549 cells. Nature of the data set: Mitochondrial bioenergetics, Seahorse OCR. It counts as cell-based, human. Particulars: for non-mitochondrial respiration: after rotenone/antimycin A; for ATP production (coupled respiration, OCR): oligomycin; for ATP production (coupled respiration, OCR) / basal OCR: versus control. In a few lines:
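Oxygen consumption rate of treated A549 cells measured on a Seahorse XF24 analyser. Sequential injections: oligomycin 0.75 μM, FCCP 0.6 μM, then rotenone 0.5 μM plus antimycin A 0.5 μM. OCR normalised to protein by BCA assay. Basal respiration = basal OCR minus post-rotenone/antimycin OCR. ATP-linked respiration = basal minus post-oligomycin OCR. Non-mitochondrial respiration = OCR remaining after rotenone/antimycin.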

For data set [6], the system named is A549 cells. As to the kind of experiment: Cell cycle analysis, PI flow cytometry. Particulars: A549, 2.5 μM, 24 h; control 57.4 ± 3.1%. It counts as cell-based, human.
The next data set deals with PC3. As to the kind of experiment: MTT cytotoxicity assay. The class given is cell-based, human. Particulars: read-out: IC50 PC3, 48 h. In a few lines:
as §1

The test system of data set [7] is A549 cells. As to the kind of experiment: Intracellular ATP quantification. Particulars: for intracellular ATP level: A549, 10 μM, 6 h, control 86.3 ± 1.0 nM; for impact on intracellular ATP levels: A549, 6 h, versus control cells. It counts as cell-based, human. In a few lines: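 A549 cells exposed for 6 h to vehicle or to test compound across several concentrations. Intracellular ATP content measured and reported in nM, relative to vehicle-treated control cells.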

Data set [8] is described as follows: Lipophilicity, shake-flask log Po/w. It counts as physicochemical. Particulars: octanol/water.
Data set [9] concerns A549 cells. As to the kind of experiment: MTT viability with NAC pretreatment. It counts as cell-based, human. Particulars: A549, NAC 10 mM 1 h, then 24 h.
A further data set deals with MDB-MA-231. As to the kind of experiment: MTT cytotoxicity assay. The class given is cell-based, human. Particulars: read-out: IC50 MDB-MA-231, 48 h. In a few lines:
as §1

Data set [10] has as its system A549 cells. As to the kind of experiment: MTT viability with z-VAD-fmk pretreatment. The class given is cell-based, human. Particulars: A549, z-VAD-fmk 50 μM 2 h, then 24 h.
Another data set has as its system LO2. As to the kind of experiment: MTT cytotoxicity assay. The class given is cell-based. Particulars: read-out: IC50 LO2, 48 h, human normal liver cells. In a few lines:
as §1

The next data set relates to HeLa. Nature of the data set: MTT cytotoxicity assay. It counts as cell-based, human. Particulars: read-out: IC50 HeLa, 48 h. In a few lines:
as §1

The test system of data set [11] is caspase-3/7 in A549 cells. As to the kind of experiment: Caspase-3/7 activity, Caspase-Glo assay. The class given is cell-based, human. Particulars: A549, 10 μM, 12 h.
The subject of data set [12] is A549 cells. Nature of the data set: Microarray gene chip analysis. Particulars: A549, 3 μM, 24 h. It counts as cell-based, human.
The next data set relates to A549/LO2 coculture. Nature of the data set: Co-culture model of A549 and LO2 cells, annexin V/PI. It counts as cell-based, human. Particulars: 10 μM, 24 h, A549 Hoechst-prelabeled.
The target in data set [13] is bovine serum albumin (BSA) (Bos taurus, UniProt P02769). Nature of the data set: Emission enhancement upon binding with BSA. Particulars: molar ratio BSA : Ir(III) 8 : 1.
A short description of data set [14]: Stability of complex 2 by 1H NMR. The class given is physicochemical. Particulars: DMSO-d6/D2O (v/v, 7/3), 37 °C.

Data on five compounds can be found in paper PMC5933427 (Chemical Science, 2016).

As a reminder, the IC50 is the concentration at which inhibition is half-maximal.

Chain of bovine serum albumin (BSA) (P02769 25-607): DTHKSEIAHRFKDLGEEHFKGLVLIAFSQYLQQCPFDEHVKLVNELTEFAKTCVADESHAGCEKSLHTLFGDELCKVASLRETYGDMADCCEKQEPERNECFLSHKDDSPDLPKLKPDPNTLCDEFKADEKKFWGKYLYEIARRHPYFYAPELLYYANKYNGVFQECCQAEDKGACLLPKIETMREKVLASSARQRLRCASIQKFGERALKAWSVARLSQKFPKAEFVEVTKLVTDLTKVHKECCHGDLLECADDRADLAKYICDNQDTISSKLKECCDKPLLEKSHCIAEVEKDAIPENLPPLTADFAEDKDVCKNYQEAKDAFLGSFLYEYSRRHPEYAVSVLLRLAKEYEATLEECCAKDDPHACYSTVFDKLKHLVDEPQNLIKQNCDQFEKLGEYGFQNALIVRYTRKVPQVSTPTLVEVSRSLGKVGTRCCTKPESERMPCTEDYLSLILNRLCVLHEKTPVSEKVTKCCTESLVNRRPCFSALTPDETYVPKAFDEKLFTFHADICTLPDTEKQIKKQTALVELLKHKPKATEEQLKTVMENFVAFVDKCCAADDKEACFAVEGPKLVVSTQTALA

Regarding `ClCc1ccnc(-c2cc(CCl)ccn2)c1.F[P-](F)(F)(F)(F)F.Fc1c[c-]c(-c2ccccn2)c(F)c1.Fc1c[c-]c(-c2ccccn2)c(F)c1.[Ir+3]` [Complex 4], the IC50 with A549 was found to be 0.21 ± 0.02 µM. Moreover, in the data set on A549 cells [1], the apoptotic cells amounted to 61.5 ± 1.1% and the “effect of NAC pre-treatment on apoptosis-inducing capability” value was “decreases the apoptosis-inducing capability”. In addition, the “increase of mean fluorescent intensity (MFI) of DCF” value with A549 cells [2] is given as ~13.7 fold. Also, the “percentage of cells with mitochondrial membrane depolarization” value with A549 cells [3] is recorded as 82.4 ± 7.6%. Also, in data set [4], the cross-resistance with cisplatin entry is reported as “not cross-resistant with cisplatin” and the IC50 turned out to be 0.74 ± 0.05 µM. For the same compound, in the data set with A549 cells [5], the non-mitochondrial respiration entry is “decrease”; the “ATP production (coupled respiration, OCR)” value is listed as “dose-dependent decrease”; the “basal OCR” value is given as “decrease”. Besides, the “percentage of cells in the G0/G1 phase” value in the data set on A549 cells [6] is 88.8 ± 5.2%. In addition, the IC50 with PC3 was determined as 1.04 ± 0.09 µM. For the same compound, in the data set with A549 cells [7], the “intracellular ATP level” value worked out at 20.2 ± 3.3 nM and the “impact on intracellular ATP levels” value is “significant dose-dependent decrease”. Further, the “Lipophilicity (log Po/w)” value in data set [8] stood at 2.12. For the same compound, the “effect of NAC pre-treatment on antiproliferative potency” value in the data set on A549 cells [9] was “significantly diminishes”. Further, in the data set with MDB-MA-231, the IC50 was 0.66 ± 0.05 µM. In the data set with A549 cells [10], the “effect of z-VAD-fmk pre-treatment on antiproliferative activity” value is “inhibits the antiproliferative activity”. For the same compound, the IC50 with LO2 amounted to 1.5 ± 0.1 µM. Also, in the data set on HeLa, the IC50 is 1.8 ± 0.1 µM. Moreover, the “increase of caspase-3/7 activity” value in data set [11] is reported as ~1.7 fold.

As for `ClCc1ccnc(-c2cc(CCl)ccn2)c1.F[P-](F)(F)(F)(F)F.[Ir+3].[c-]1ccccc1-c1ccccn1.[c-]1ccccc1-c1ccccn1` [Complex 2], the “selectivity for cancerous A549 cells over noncancerous LO2 cells” value with A549 (from IC50 values) was ~11 fold. Further, the IC50 in the data set on A549 was found to be 0.4 ± 0.02 µM. In the data set on A549 cells [1], the apoptotic cells stood at 17.5 ± 0.8% and the “effect of NAC pre-treatment on apoptosis-inducing capability” value was “decreases the apoptosis-inducing capability”. Also, the “increase of mean fluorescent intensity (MFI) of DCF” value in the data set on A549 cells [2] is listed as “approximately 5.5 fold”. Moreover, the “percentage of cells with mitochondrial membrane depolarization” value with A549 cells [3] is recorded as 85.7 ± 1.7%. Also, in data set [4], the cross-resistance with cisplatin entry is “not cross-resistant with cisplatin” and the IC50 came to 0.64 ± 0.04 µM. Besides, in the data set on A549 cells [5], the non-mitochondrial respiration entry was “decrease”; the “ATP production (coupled respiration, OCR)” value was “dose-dependent decrease”; the “basal OCR” value was “decrease”. In the data set with A549 cells [12], the “No. of down-regulated genes sets (p< 0.05, FC> 2)” value is reported as 715 and the “No. of up-regulated genes sets (p< 0.05, FC> 2)” value came out at 507. In the data set on A549 cells [6], the “percentage of cells in the G0/G1 phase” value is listed as 85.3 ± 4.4%. For the same compound, the IC50 with PC3 was determined as 1.4 ± 0.1 µM. Besides, in the data set on A549 cells [7], the “intracellular ATP level” value stood at 30.2 ± 2.4 nM and the “impact on intracellular ATP levels” value was “significant dose-dependent decrease”. In data set [8], the “Lipophilicity (log Po/w)” value was 1.28. The “effect of NAC pre-treatment on antiproliferative potency” value in the data set with A549 cells [9] is “significantly diminishes”. The IC50 in the data set with MDB-MA-231 amounted to 0.33 ± 0.02 µM. Also, in the data set on A549/LO2 coculture, the “selective killing of cancer cells in co-culture” value was “most of the A549 cells (blue nuclei) are stained positively by both annexin V and PI, while the LO2 cells are still viable”. Besides, the “effect of z-VAD-fmk pre-treatment on antiproliferative activity” value in the data set on A549 cells [10] is on record as “inhibits the antiproliferative activity”. Besides, in data set [13], the “emission enhancement upon binding with BSA” value is recorded as ~11.6 fold. Also, the IC50 with LO2 was 4.5 ± 0.3 µM. Also, the IC50 in the data set on HeLa is 0.52 ± 0.04 µM. In data set [14] (48 h), the “complex invariant (intact)” value is recorded as “about 98.5%”. The “complex transformed (hydrolysis of chloromethyl groups)” value in data set [14] (7 days) is listed as “about 26.2%”. The “increase of caspase-3/7 activity” value in data set [11] is “approximately 1.6 fold”.

For `F[P-](F)(F)(F)(F)F.Fc1c[c-]c(-c2ccccn2)c(F)c1.Fc1c[c-]c(-c2ccccn2)c(F)c1.OCc1ccnc(-c2cc(CO)ccn2)c1.[Ir+3]` [Complex 3], the IC50 in the data set with A549 was 16.8 ± 1.2 µM; in [4], 17.8 ± 1.4 µM; in the data set with PC3, 38 ± 1.9 µM; in the data set on MDB-MA-231, 12.3 ± 1.1 µM; in the data set with LO2, 8.1 ± 0.5 µM; in the data set with HeLa, 2.7 ± 0.2 µM. Further, in the data set with A549 cells [7], the “impact on intracellular ATP levels” value is “not obvious”. Also, in [8], the “Lipophilicity (log Po/w)” value is recorded as 1.09.

As for `F[P-](F)(F)(F)(F)F.OCc1ccnc(-c2cc(CO)ccn2)c1.[Ir+3].[c-]1ccccc1-c1ccccn1.[c-]1ccccc1-c1ccccn1` [Complex 1], the IC50 with A549 was 24 ± 2 µM; in data set [4] it was 42.2 ± 2.7 µM; with PC3, > 100 µM; with MDB-MA-231, 24.5 ± 1.9 µM; with LO2, > 100 µM; in the data set on HeLa it was 10 ± 0.9 µM. The “impact on intracellular ATP levels” value in the data set on A549 cells [7] is “not obvious”. Further, in data set [8], the “Lipophilicity (log Po/w)” value is given as 0.23.

Regarding `N.N.[Cl][Pt][Cl]` [Cisplatin, reference compound], the IC50 with A549 was 22.4 ± 2 µM; in [4] it was 120 ± 6.5 µM; with PC3, 23.8 ± 2 µM; in the data set with MDB-MA-231, 27.5 ± 2.5 µM; with LO2, 26.9 ± 1.9 µM; in the data set with HeLa it was 18.8 ± 1.4 µM.
